Reference: ChEMBL document CHEMBL4251655 (Eur J Med Chem, 2018)

Columns and labels:
[1] = molecular target: T1, Mitogen-activated protein kinase kinase kinase 5 (Homo sapiens, UniProt Q99683); test: Inhibition of recombinant full length human GST-tagged ASK1 expressed in baculovirus expression system using STK3 peptide substrate preincubated for 15 mins followed by substrate addition measured after 90 mins in presence of 1 mM ATP by HTRF assay
T1 sequence (Q99683 whole entry): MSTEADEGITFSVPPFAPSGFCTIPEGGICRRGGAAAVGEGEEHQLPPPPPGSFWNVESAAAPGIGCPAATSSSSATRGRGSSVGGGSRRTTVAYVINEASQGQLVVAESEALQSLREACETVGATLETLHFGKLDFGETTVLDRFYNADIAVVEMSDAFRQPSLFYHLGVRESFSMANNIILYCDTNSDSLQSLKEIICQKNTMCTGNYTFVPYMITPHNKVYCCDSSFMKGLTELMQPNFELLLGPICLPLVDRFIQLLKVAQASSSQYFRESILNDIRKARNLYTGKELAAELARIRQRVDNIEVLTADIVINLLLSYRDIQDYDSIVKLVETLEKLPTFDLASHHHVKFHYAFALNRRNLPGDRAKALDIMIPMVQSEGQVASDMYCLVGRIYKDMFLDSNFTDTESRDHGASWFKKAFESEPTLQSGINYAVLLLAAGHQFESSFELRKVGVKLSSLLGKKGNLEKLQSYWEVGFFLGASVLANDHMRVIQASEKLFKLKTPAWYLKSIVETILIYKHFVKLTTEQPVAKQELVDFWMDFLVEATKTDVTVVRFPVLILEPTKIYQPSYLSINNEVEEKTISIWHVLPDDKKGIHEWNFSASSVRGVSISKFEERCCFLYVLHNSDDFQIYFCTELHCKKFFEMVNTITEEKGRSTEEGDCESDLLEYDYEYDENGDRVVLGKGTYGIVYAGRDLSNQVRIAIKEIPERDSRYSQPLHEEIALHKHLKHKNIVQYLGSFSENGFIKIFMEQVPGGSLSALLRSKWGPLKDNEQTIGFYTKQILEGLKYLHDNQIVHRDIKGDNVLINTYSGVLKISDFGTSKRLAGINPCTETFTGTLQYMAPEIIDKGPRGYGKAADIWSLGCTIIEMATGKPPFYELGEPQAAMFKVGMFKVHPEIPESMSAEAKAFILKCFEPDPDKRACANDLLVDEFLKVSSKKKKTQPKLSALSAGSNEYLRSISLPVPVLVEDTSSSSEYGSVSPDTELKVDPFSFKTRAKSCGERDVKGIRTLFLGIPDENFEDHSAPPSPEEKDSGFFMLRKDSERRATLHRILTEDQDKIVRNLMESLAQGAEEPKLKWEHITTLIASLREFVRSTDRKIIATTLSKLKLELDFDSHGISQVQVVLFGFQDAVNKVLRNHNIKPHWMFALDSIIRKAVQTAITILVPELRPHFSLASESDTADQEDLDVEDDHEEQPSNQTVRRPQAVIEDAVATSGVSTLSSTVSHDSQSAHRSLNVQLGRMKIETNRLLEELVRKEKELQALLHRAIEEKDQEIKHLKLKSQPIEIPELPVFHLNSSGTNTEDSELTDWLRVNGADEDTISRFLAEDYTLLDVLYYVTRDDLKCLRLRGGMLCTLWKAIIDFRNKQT
Outline: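 Full-length recombinant human ASK1 (3 nM final) in kinase buffer with 5 mM MgCl2 and 1 mM DTT, preincubated with compound 15 min at 25 °C. Reaction started with ATP (1 mM) and STK3 peptide (1 µM final), run 90 min at room temperature, 2% DMSO. Stopped with EDTA detection mix, HTRF read after 2 h. Kiapp fitted by Morrison or competitive equation, converted to IC50 by Cheng-Prusoff using ATP Km 48 µM. Mean of at least two determinations.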

[2] = molecular target: T1, Mitogen-activated protein kinase kinase kinase 5; test: Inhibition of recombinant full length human ASK1 expressed in HEK293/AP1-Luc cells assessed as reduction in p38 phosphorylation after 18 hrs by HTRF assay; format: cell-based
Outline: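 HEK293/AP-1luc cells stably overexpressing wild-type human full-length ASK1 (constitutively active, no stimulus), seeded at 25K cells/well, held 8 h at 37 °C, then switched to Optimem with Geneticin. Compound dilution series added (final DMSO 0.5%) for 18 h at 37 °C, 5% CO2. Cells lysed 1 h at room temperature; phospho-p38 read by HTRF after overnight (18 h) detection. Mean of at least two determinations.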

[3] = Permeability of the compound in RRCK cells; format: ADME, cell-based, Canis lupus familiaris, MDCKII-LE; conditions: dog, MDCK; read-out: permeability
[4] = Lipophilicity, log D at pH 7.4 by shake flask method; conditions: buffer

SMILES | IC50 [1] [µM] | IC50 [2] [µM] | Papp [3] [nm/s] | logD [4]
CCS(=O)(=O)Nc1cccc(C(=O)Nc2cccc(-c3nncn3C(C)C)n2)c1 | 0.073 |  |  | 1.7
CC(C)n1cnnc1-c1cccc(NC(=O)c2cccc(-c3ncc[nH]3)c2)n1 | 0.17 |  |  | 2.4

The remaining molecules from weak to strong by IC50 [1], led by results:

IC50 [1] [µM] | IC50 [2] [µM] | Papp [3] [nm/s] | logD [4] | SMILES
0.58 |  |  |  | CC(C)n1cnnc1-c1cccc(NC(=O)c2cccc(C(N)=O)c2)n1
0.0024 | 0.272 | 98 | 1.8 | CNC(=O)c1ccc(OC)c(C(=O)Nc2cccc(-c3nncn3C(C)C)n2)c1
0.00032 | 0.041 | 56 | 2.2 | CCS(=O)(=O)Nc1ccc(OC)c(C(=O)Nc2cccc(-c3nncn3C(C)C)n2)c1
